Measured values pooled from the literature.
Lines come from different studies, so protocols differ.
Target: G protein-coupled receptor kinase 3 (GRK3, Homo sapiens, UniProt P35626)
Sequence (P35626 1-688, as in one of the studies): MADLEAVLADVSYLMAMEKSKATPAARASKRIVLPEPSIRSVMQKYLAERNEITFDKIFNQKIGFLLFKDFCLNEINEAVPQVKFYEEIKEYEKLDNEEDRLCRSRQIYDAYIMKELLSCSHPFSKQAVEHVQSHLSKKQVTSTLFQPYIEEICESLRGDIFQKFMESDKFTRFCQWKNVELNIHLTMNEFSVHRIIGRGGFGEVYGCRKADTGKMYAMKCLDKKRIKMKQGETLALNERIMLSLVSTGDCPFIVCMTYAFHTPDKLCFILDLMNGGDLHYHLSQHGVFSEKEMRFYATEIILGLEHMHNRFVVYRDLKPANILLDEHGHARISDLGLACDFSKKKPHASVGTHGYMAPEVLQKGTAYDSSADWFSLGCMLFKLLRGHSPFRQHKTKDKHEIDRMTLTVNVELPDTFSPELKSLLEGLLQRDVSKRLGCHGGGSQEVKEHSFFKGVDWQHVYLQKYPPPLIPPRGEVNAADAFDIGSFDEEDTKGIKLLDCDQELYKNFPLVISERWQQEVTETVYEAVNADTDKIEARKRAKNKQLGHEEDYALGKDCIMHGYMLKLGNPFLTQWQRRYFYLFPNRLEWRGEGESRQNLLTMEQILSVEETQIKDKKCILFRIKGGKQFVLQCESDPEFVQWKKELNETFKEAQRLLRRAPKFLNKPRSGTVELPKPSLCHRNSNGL

SMILES	effect on	technique	tested at	remaining binding [%]
O=C(NCCCN1CCOCC1)c1ccc(Nc2nccc(-c3cc4ccccc4s3)n2)cc1	binding	competition with immobilised ligand	1 µM	88
C[C@@H](c1cccc(C#N)c1)n1cc(Cl)cc(C(N)=O)c1=N	cell-free assay	competition with immobilised ligand	1 µM	81
N[C@H]1CCN(c2nccc(-c3cnn4ncccc34)n2)C1	binding	–	1 µM	66
CN(C)C(=O)Cn1cc(-c2nc([C@@](C)(c3ccc(-c4cnc(N)nc4)cc3)C3CC3)no2)cn1	cell-free assay	competition with immobilised ligand	1 µM	86
O=C(Nc1c[nH]nc1C(=O)NC1CCNCC1)c1cc(F)cc(F)c1	binding	competition with immobilised ligand	1 µM	82
COc1ccc2c(c1)O[C@H](c1ccc(OC)c(OC)c1)C[C@@H]2NC(=O)C1(c2ccc3c(c2)OC(F)(F)O3)CC1	cell-free assay	competition with immobilised ligand	1 µM	100
FC(F)(F)Oc1cccc(-c2cnc3ccc(-c4ccncc4)nn23)c1	cell-free assay	competition with immobilised ligand	5 µM	99
C[C@H]1CCN(c2nccc(-c3cnn4ncccc34)n2)C1	binding	–	1 µM	33
O=C(Nc1ccc(Oc2ccc(F)cc2)cc1)N1CCc2ncccc2[C@H]1c1ccc(F)cc1	cell-free assay	competition with immobilised ligand	1 µM	95
Cc1cnn2ncc(-c3ccnc(N(C)C)n3)c2c1	binding	–	1 µM	67
COc1ncc2cc3ccccc3nc2c1C#N	cell-free assay	competition with immobilised ligand	5 µM	53
CNC(=O)[C@@H]1CC[C@@H](n2c(-c3ccc4cnccc4c3)nc3ccc(C(=O)NCc4cccc(C(N)=O)c4)cc32)C1	binding	competition with immobilised ligand	1 µM	68
CC1CCCN1c1nccc(-c2cnn3ncccc23)n1 (stereo not drawn)	binding	–	1 µM	100
O=C(Nc1cnc(Oc2ccc(F)cc2)nc1)N1CCc2ncccc2[C@@H]1c1ccc(F)cc1	cell-free assay	competition with immobilised ligand	1 µM	96
O=C(c1ccc(Nc2nccc(-c3cc4ccccc4s3)n2)cc1)N1CCC(N2CCCC2)CC1	binding	competition with immobilised ligand	1 µM	64
F[C@@H]1CCN(c2nccc(-c3cnn4ncccc34)n2)C1	binding	–	1 µM	13
Cc1cnc(Nc2ccc(C(=O)N3CCC(N4CCCC4)CC3)cc2)nc1-c1cc2ccccc2s1	binding	competition with immobilised ligand	1 µM	73
FC(F)(F)c1ccc2c(c1)nc(-c1cccnc1)n2C1CC1	cell-free assay	competition with immobilised ligand	1 µM	76
C[C@@H](c1ccc(-n2cnc3c(N)ncnc32)cc1)N1CCc2nn(C)c(Cc3ccccc3)c2C1=O	binding	competition with immobilised ligand	0.1 µM	87
C=CC(=O)N1CCC(C(=O)NCC(=O)N2CCN(c3nc(-c4cnc(N)nc4C(F)F)nc(N4CCOCC4)n3)CC2)CC1	binding	competition with immobilised ligand	1 µM	100
CN(C)c1ncc(F)c(-c2cnn3ncccc23)n1	binding	–	1 µM	100
